The values that follow come from ChEMBL document CHEMBL3856209, “Novel pyrazolopyridine derivatives as potential angiogenesis inhibitors: Synthesis, biological evaluation and transcriptome-based mechanistic analysis” (Eur J Med Chem, 2016).

Active and inactive are the calls of the source.

In experiment [1] the test system is HUVEC. The experiment in a line: Effect on IL10 gene expression in serum-starved HUVEC after 6 hrs by microarray analysis relative to control. The format is functional, Homo sapiens. Put shortly:
(§1)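 Confluent, serum-starved HUVEC (pooled from 3–5 donors, passage ≤4) treated with 2 μM compound or vehicle with 2.5% FBS for 6 h or 24 h. Total RNA hybridized to Illumina Human-HT12 arrays. Data were background-corrected, vst-transformed and rsn-normalized. Hits called by moderated paired t-test versus DMSO-treated cells, p < 0.05 and log2 fold change >|0.5|.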

Experiment [2] has as its system HUVEC. Kind of experiment: Effect on RNA18S5 gene expression in serum-starved HUVEC after 6 hrs by microarray analysis relative to control. The format is functional, Homo sapiens.
For experiment [3], the system named is HUVEC. The experiment in a line: Effect on RETSAT gene expression in serum-starved HUVEC after 6 hrs by microarray analysis relative to control. The format is functional, Homo sapiens.
The test system of experiment [4] is HUVEC. Kind of experiment: Effect on GANAB gene expression in serum-starved HUVEC after 6 hrs by microarray analysis relative to control. Format: functional, Homo sapiens. Put shortly: as §1
Experiment [5] relates to HUVEC. The experiment in a line: Effect on MMP1 gene expression in serum-starved HUVEC after 6 hrs by microarray analysis relative to control. Format: functional, Homo sapiens. Put shortly: (§2)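 Serum-starved confluent HUVEC (pooled from 3–5 donors, passage ≤4) were treated with 2 μM compound or vehicle in 2.5% FBS for 6 h or 24 h, and total RNA was isolated. Hybridization was on Illumina Human-HT12. Data were processed with bgAdjust, vst and rsn normalization. Changes versus DMSO were called by moderated paired t-test at p < 0.05 and |log2 fold change| > 0.5.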

Experiment [6] has as its system HUVEC. The experiment in a line: Effect on MYO10 gene expression in serum-starved HUVEC after 6 hrs by microarray analysis relative to control. The format is functional, Homo sapiens.
The subject of experiment [7] is HUVEC. Kind of experiment: Effect on GLIPR1 gene expression in serum-starved HUVEC after 6 hrs by microarray analysis relative to control. The format is functional, Homo sapiens. Summed up:
as §1

The subject of experiment [8] is HUVEC. Kind of experiment: Effect on HMGB2 gene expression in serum-starved HUVEC after 6 hrs by microarray analysis relative to control. The format is functional, Homo sapiens.
The test system of experiment [9] is HUVEC. Kind of experiment: Effect on KITLG gene expression in serum-starved HUVEC after 24 hrs by microarray analysis relative to control. Format: functional, Homo sapiens. Summed up:
as §2

Experiment [10] has as its system HUVEC. The experiment in a line: Effect on SULF1 gene expression in serum-starved HUVEC after 6 hrs by microarray analysis relative to control. The format is functional, Homo sapiens.
Experiment [11] relates to HUVEC. The experiment in a line: Effect on AFAP1L1 gene expression in serum-starved HUVEC after 6 hrs by microarray analysis relative to control. Format: functional, Homo sapiens. Put shortly:
(§3)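 Confluent serum-starved HUVEC (primary, pooled from 3–5 donors, passage ≤4) treated with 2 μM compound or DMSO vehicle in 2.5% FBS for 6 h or 24 h. Total RNA hybridized to Illumina Human-HT12 arrays, background-corrected, vst-transformed and rsn-normalized. Differential expression versus DMSO by moderated paired t-test (p < 0.05, |log2 fold change| > 0.5).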

For experiment [12], the system named is HUVEC. Kind of experiment: Effect on FUCA1 gene expression in serum-starved HUVEC after 24 hrs by microarray analysis relative to control. Format: functional, Homo sapiens. Summed up:
as §3

Experiment [13] can be described thus: Downregulation of HMOX1 gene expression in serum-starved HUVEC at 2 uM after 24 hrs by qRT-PCR analysis. The format is functional, cell-based. Conditions: Homo sapiens. Summed up:
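Serum-starved confluent HUVEC treated with 2 μM compound or vehicle in 2.5% FBS for 24 h. Total RNA isolated and qRT-PCR run in triplicate (95 °C 5 min; 40 cycles of 95 °C 5 s, 58 °C 20 s, 72 °C 5 s), normalized to RPS18S. Fold change vs control, n = 3.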
(In general: Real-time PCR tracks product formation cycle by cycle.)

Experiment [14] concerns HUVEC. The experiment in a line: Effect on VCAM1 gene expression in serum-starved HUVEC after 24 hrs by microarray analysis relative to control. Format: functional, Homo sapiens.
Experiment [15] deals with HUVEC. Kind of experiment: Effect on INSIG1 gene expression in serum-starved HUVEC after 6 hrs by microarray analysis relative to control. The format is functional, Homo sapiens. Summed up: as §1
In experiment [16] the test system is HUVEC. The experiment in a line: Effect on CTSH gene expression in serum-starved HUVEC after 6 hrs by microarray analysis relative to control. Format: functional, Homo sapiens. Put shortly:
as §1

In experiment [17] the test system is HUVEC. The experiment in a line: Effect on ACACA gene expression in serum-starved HUVEC after 6 hrs by microarray analysis relative to control. Format: functional, Homo sapiens. Put shortly: (§4)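 Serum-starved confluent HUVEC treated with 2 μM compound or DMSO in 2.5% FBS for 6 h or 24 h; RNA hybridized to Illumina Human-HT12 arrays. Data background-corrected, vst-transformed and rsn-normalized. Differential probes called by moderated paired t-test (limma) at p < 0.05 and log2 fold change >|0.5| vs DMSO.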

The test system of experiment [18] is HUVEC. The experiment in a line: Effect on NEDD9 gene expression in serum-starved HUVEC after 24 hrs by microarray analysis relative to control. The format is functional, Homo sapiens. Summed up: as §2
For experiment [19], the system named is HUVEC. The experiment in a line: Effect on RNU4ATAC gene expression in serum-starved HUVEC after 24 hrs by microarray analysis relative to control. The format is functional, Homo sapiens.
Experiment [20] deals with HUVEC. Kind of experiment: Effect on SQLE gene expression in serum-starved HUVEC after 24 hrs by microarray analysis relative to control. The format is functional, Homo sapiens.
For experiment [21], the system named is HUVEC. The experiment in a line: Effect on ABCA1 gene expression in serum-starved HUVEC after 6 hrs by microarray analysis relative to control. Format: functional, Homo sapiens. Summed up:
as §3

In experiment [22] the test system is HUVEC. The experiment in a line: Effect on RDH11 gene expression in serum-starved HUVEC after 24 hrs by microarray analysis relative to control. Format: functional, Homo sapiens.
Experiment [23] deals with HUVEC. Kind of experiment: Effect on TK1 gene expression in serum-starved HUVEC after 6 hrs by microarray analysis relative to control. Format: functional, Homo sapiens.
Experiment [24] has as its system HUVEC. Kind of experiment: Effect on OIP5 gene expression in serum-starved HUVEC after 6 hrs by microarray analysis relative to control. Format: functional, Homo sapiens.
The subject of experiment [25] is HUVEC. Kind of experiment: Effect on CENPF gene expression in serum-starved HUVEC after 24 hrs by microarray analysis relative to control. The format is functional, Homo sapiens. Put shortly: (§5)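 Serum-starved confluent HUVEC (primary, pooled from 3–5 donors, passage ≤4) treated with 2 μM test compound or DMSO vehicle (working dilutions ≤0.1% v/v) in presence of 2.5% FBS for 6 h or 24 h; total RNA hybridized to Illumina Human-HT12 arrays; background correction, vst, rsn normalization; moderated paired t-test versus DMSO, thresholds p < 0.05 and log2 fold change >|0.5|.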

Experiment [26] relates to HUVEC. The experiment in a line: Effect on GPR116 gene expression in serum-starved HUVEC after 6 hrs by microarray analysis relative to control. The format is functional, Homo sapiens. Put shortly:
as §1

The subject of experiment [27] is HUVEC. Kind of experiment: Effect on FAM213A gene expression in serum-starved HUVEC after 6 hrs by microarray analysis relative to control. Format: functional, Homo sapiens. Summed up: as §3
The test system of experiment [28] is HUVEC. Kind of experiment: Effect on BHLHE40 gene expression in serum-starved HUVEC after 24 hrs by microarray analysis relative to control. Format: functional, Homo sapiens. Put shortly: as §4
Experiment [29] concerns HUVEC. The experiment in a line: Effect on LDLR gene expression in serum-starved HUVEC after 6 hrs by microarray analysis relative to control. Format: functional, Homo sapiens. Summed up: as §2
Experiment [30] concerns HUVEC. The experiment in a line: Effect on LSS gene expression in serum-starved HUVEC after 24 hrs by microarray analysis relative to control. Format: functional, Homo sapiens. Summed up:
as §2

Experiment [31] relates to HUVEC. The experiment in a line: Effect on CYTL1 gene expression in serum-starved HUVEC after 24 hrs by microarray analysis relative to control. Format: functional, Homo sapiens. Summed up: as §5
Experiment [32] has as its system HUVEC. The experiment in a line: Effect on ASPM gene expression in serum-starved HUVEC after 6 hrs by microarray analysis relative to control. The format is functional, Homo sapiens. Put shortly: as §4
The test system of experiment [33] is HUVEC. The experiment in a line: Effect on ITGA2 gene expression in serum-starved HUVEC after 24 hrs by microarray analysis relative to control. Format: functional, Homo sapiens. Summed up:
as §1

Experiment [34] relates to HUVEC. Kind of experiment: Effect on CKS1B gene expression in serum-starved HUVEC after 24 hrs by microarray analysis relative to control. Format: functional, Homo sapiens. Summed up:
as §4

The test system of experiment [35] is HUVEC. Kind of experiment: Effect on SIVA1 gene expression in serum-starved HUVEC after 6 hrs by microarray analysis relative to control. Format: functional, Homo sapiens.

On to `COc1ccc(Cn2nc(-c3ccccc3)c3cc(Nc4ccc(N5CCN(C)CC5)cc4)nc(N4CCNCC4)c32)cc1`, for which the log2FC in experiment [1] is reported as 0.4049; in experiment [2] it was -0.2889; in [3] it was 0.0844; in [4] it was -0.1113; in [5], -0.1422.
With `COc1ccc(Cn2nc(-c3ccccc3)c3cc(Nc4ccc(N5CCN(C)CC5)cc4)nc(N4CCN(C)CC4)c32)cc1`, the “fold change (FC)” value is on record as -0.0407 in [6]; 0.1533 in experiment [7]; -0.0362 in experiment [8]; 0.0116 in experiment [11]; -1.0254 in experiment [12]; 1.0454 in [15]. For the same compound, the “fold change (FC)” value in [16] is on record as 0.4595; in [17], 0.1305; in experiment [21], 0.0783; in experiment [24], -0.4214; in experiment [25], -0.7151; in experiment [26], 0.1625. In addition, the results for the “fold change (FC)” value in experiment [27], in [29] and in experiment [31] were -0.0934, 0.9404 and 0.5166, respectively. For the same compound, the log2FC was 0.5605 in [9]; 0.5151 in experiment [10]; -0.7052 in experiment [14]; 0.6094 in [18]; -0.0618 in experiment [19]; 1.0535 - 1.1624 in experiment [20]. Also, the log2FC in experiment [22] is reported as 0.6682; in [23], -0.2736; in experiment [28] it was 0.6018; in experiment [30] it was 1.6178. Moreover, the result in [13] was Active.
With `COc1ccc(Cn2nc(-c3ccccc3)c3cc(Cl)nc(N4CCNCC4)c32)cc1`, the “fold change (FC)” value in [32] came to 0.1684. Further, the log2FC is reported as -0.0226 in experiment [33], -0.5699 in experiment [34] and -0.2087 in experiment [35].
